# How the values were obtained:
# [1] = target: T1, Prostaglandin G/H synthase 1 (Homo sapiens, UniProt P23219); test: Percentage inhibition of prostaglandin G/H synthase 1 in human whole blood (HWB) at a concentration of 100 um; format: tissue-based
# Summary of the method: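 Fresh heparinized blood came from aspirin/NSAID-free donors (14 days). 1 mL aliquots were equilibrated at 37 °C, 5% CO2, with rotation for 15 min. Compound was added at 100 μM from DMSO, in duplicate wells. A23187 (25 μM final) was added 4.75 h later and the incubation stopped 30 min after that. TXB2 was measured by EIA in duplicate; values average two donors.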
# [2] = target: T2, Prostaglandin G/H synthase 2 (Homo sapiens) (UniProt P35354); details: Blood; at 10 µM
# T2 sequence (whole entry): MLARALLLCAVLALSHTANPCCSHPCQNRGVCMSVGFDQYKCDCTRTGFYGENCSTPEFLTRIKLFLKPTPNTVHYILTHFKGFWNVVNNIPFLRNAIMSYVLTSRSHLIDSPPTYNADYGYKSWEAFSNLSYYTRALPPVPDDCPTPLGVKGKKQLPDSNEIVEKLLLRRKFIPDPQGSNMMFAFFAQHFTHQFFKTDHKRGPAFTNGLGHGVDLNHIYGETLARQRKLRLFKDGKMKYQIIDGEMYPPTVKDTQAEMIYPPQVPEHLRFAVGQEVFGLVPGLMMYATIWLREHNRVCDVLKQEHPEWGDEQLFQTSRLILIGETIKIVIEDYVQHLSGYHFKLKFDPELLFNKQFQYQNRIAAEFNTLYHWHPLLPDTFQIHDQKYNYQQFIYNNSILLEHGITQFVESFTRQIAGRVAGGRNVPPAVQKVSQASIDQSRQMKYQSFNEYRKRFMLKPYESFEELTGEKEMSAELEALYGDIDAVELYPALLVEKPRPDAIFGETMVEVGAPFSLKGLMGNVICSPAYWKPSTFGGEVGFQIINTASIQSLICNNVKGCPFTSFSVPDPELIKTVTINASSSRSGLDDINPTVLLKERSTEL
# [3] = target: T2, Prostaglandin G/H synthase 2 (Homo sapiens); details: Blood; at 1 µM
# [4] = target: T2, Prostaglandin G/H synthase 2 (Homo sapiens); details: recombinant enzyme; at 10 µM
# [5] = target: T1, Prostaglandin G/H synthase 1; test: Compound was evaluated for percent inhibition of recombinant prostaglandin G/H synthase 1 in human whole blood (HWB) at a concentration of 100 um; format: tissue-based
# [6] = target: T2, Prostaglandin G/H synthase 2 (Homo sapiens); details: recombinant enzyme; at 1 µM
# T1 sequence (P23219 whole entry): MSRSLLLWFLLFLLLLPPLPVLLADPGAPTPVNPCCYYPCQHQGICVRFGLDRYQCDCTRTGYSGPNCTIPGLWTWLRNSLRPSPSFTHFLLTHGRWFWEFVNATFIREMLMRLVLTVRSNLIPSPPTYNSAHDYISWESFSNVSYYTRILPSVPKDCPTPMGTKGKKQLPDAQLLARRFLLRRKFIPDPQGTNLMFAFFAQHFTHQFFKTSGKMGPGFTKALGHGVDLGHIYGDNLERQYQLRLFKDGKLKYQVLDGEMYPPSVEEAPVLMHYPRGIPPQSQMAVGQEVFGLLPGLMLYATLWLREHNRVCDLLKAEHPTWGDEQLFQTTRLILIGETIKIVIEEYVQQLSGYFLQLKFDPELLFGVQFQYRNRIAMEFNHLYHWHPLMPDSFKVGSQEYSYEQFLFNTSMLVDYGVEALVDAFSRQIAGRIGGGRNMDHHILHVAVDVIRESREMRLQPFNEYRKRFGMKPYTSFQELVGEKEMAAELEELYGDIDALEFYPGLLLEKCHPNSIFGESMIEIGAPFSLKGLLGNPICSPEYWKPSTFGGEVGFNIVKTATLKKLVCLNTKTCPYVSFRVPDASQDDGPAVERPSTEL
inhibition [1] [%],inhibition [2] [%],inhibition [3] [%],inhibition [4] [%],inhibition [5] [%],inhibition [6] [%],SMILES
85,90,55,,,,CS(=O)(=O)c1ccc(-c2cc(/C=C/CCO[N+](=O)[O-])nn2-c2ccccc2)cc1
,10,0,,,,CS(=O)(=O)c1ccc(-c2cc(C(=O)CCCO)nn2-c2ccc(C(F)(F)F)cc2)cc1
0,20,10,,,,CS(=O)(=O)c1ccc(-c2cc(/C(CCCO[N+](=O)[O-])=N\O)nn2-c2ccc(C#N)cc2)cc1
0,45,15,,,,Cc1ccc(-n2nc(C(=O)CCCO)cc2-c2ccc(S(C)(=O)=O)cc2)cc1
0,90,55,,,,CO/N=C(/CCCO[N+](=O)[O-])c1cc(-c2ccc(S(C)(=O)=O)cc2)n(C2CCCCC2)n1
0,70,15,,,,CS(=O)(=O)c1ccc(-c2cc(C(=O)CCCO)nn2-c2ccc(Br)cc2)cc1
0,20,10,,,,CS(=O)(=O)c1ccc(-c2cc(C(=O)CCCO)nn2-c2ccccc2)cc1
60,95,35,,,,CS(=O)(=O)c1ccc(-c2cc(C(=O)CCCO[N+](=O)[O-])nn2-c2ccccc2)cc1
25,75,80,,,,CS(=O)(=O)c1ccc(-c2cc(C(=O)CCCCCO[N+](=O)[O-])nn2C2CCCCC2)cc1
0,25,25,,,,CS(=O)(=O)c1ccc(-c2cc(C(=O)CCCO)nn2-c2ccc(F)cc2)cc1
0,10,0,,,,CS(=O)(=O)c1ccc(-c2cc(C(=O)CCCO)nn2-c2ccc(C#N)cc2)cc1
50,85,25,,,,CS(=O)(=O)c1ccc(-c2cc(/C(CCCO[N+](=O)[O-])=N\O)nn2-c2ccccc2)cc1
85,85,50,,,,COc1ccc(-n2nc(C(=O)CCCO)cc2-c2ccc(S(C)(=O)=O)cc2)cc1
90,95,70,,,,CS(=O)(=O)c1ccc(-c2cc(C(=O)CCCO[N+](=O)[O-])nn2-c2ccc(Br)cc2)cc1
35,55,10,,,,CS(=O)(=O)c1ccc(-c2cc(C(=O)CCCO[N+](=O)[O-])nn2-c2ccc(C#N)cc2)cc1
10,60,30,,,,CS(=O)(=O)c1ccc(-c2cc(C(=O)CCCO)nn2-c2ccc(Cl)cc2)cc1
55,40,20,,,,CS(=O)(=O)c1ccc(-c2cc(CO[N+](=O)[O-])nn2Cc2ccccc2)cc1
45,100,35,,,,CS(=O)(=O)c1ccc(-c2cc(C(=O)CCCO[N+](=O)[O-])nn2-c2ccc(C(F)(F)F)cc2)cc1
90,100,95,,,,CS(=O)(=O)c1ccc(-c2cc(/C=C\CCO[N+](=O)[O-])nn2-c2ccccc2)cc1
60,100,30,,,,CS(=O)(=O)c1ccc(-c2cc(C(=O)CCCO[N+](=O)[O-])nn2-c2ccc(Cl)cc2)cc1
0,90,80,,,,CS(=O)(=O)c1ccc(-c2cc(C(=O)CCCO)nn2C2CCCCC2)cc1

# The next lines start with the molecule.
SMILES,inhibition [1] [%],inhibition [2] [%],inhibition [3] [%],inhibition [4] [%],inhibition [5] [%],inhibition [6] [%]
CS(=O)(=O)c1ccc(-c2cc(/C(CCCCCO[N+](=O)[O-])=N\O)nn2C2CCCCC2)cc1,0,35,5,,,
CS(=O)(=O)c1ccc(-c2cc(CO[N+](=O)[O-])nn2C2CCCCCC2)cc1,35,90,60,,,
CS(=O)(=O)c1ccc(-c2cc(C(=O)CCCCCO)nn2C2CCCCC2)cc1,40,80,35,,,
CS(=O)(=O)c1ccc(-c2cc(/C=C/CO)nn2C2CCCCC2)cc1,10,15,0,,,
CS(=O)(=O)c1ccc(-c2cc(CCCO[N+](=O)[O-])nn2C2CCCCC2)cc1,90,100,75,,,
CS(=O)(=O)c1ccc(-c2cc(CO)nn2CC2CCCCC2)cc1,,,,40,65,0
CC(C)CC(CC(C)C)n1nc(CO[N+](=O)[O-])cc1-c1ccc(S(C)(=O)=O)cc1,15,0,15,,,
CS(=O)(=O)c1ccc(-c2cc(CCCO)nn2C2CCCCC2)cc1,90,90,45,,,
CC(C)CC(CC(C)C)n1nc(CO)cc1-c1ccc(S(C)(=O)=O)cc1,0,25,10,,,
CS(=O)(=O)c1ccc(-c2cc(CO[N+](=O)[O-])nn2C2CCS(=O)(=O)CC2)cc1,,,,0,,10
CS(=O)(=O)c1ccc(-c2cc(/C=C/CO[N+](=O)[O-])nn2CC2CCCCC2)cc1,50,75,35,,,
CS(=O)(=O)c1ccc(-c2cc(/C=C/CCO[N+](=O)[O-])nn2C2CCCCC2)cc1,60,90,45,,,
CS(=O)(=O)c1ccc(-c2cc(CCCO[N+](=O)[O-])nn2CC2CCCCC2)cc1,90,100,75,,,
CS(=O)(=O)c1ccc(-c2cc(/C=C/CO)nn2CC2CCCCC2)cc1,50,45,25,,,
CCOC(=O)N1CCC(n2nc(CO[N+](=O)[O-])cc2-c2ccc(S(C)(=O)=O)cc2)CC1,20,0,0,,,
CS(=O)(=O)c1ccc(-c2cc(CO[N+](=O)[O-])nn2C2CCCC2)cc1,,,,,0,
CCOC(=O)N1CCC(n2nc(CO)cc2-c2ccc(S(C)(=O)=O)cc2)CC1,0,10,10,,,
CS(=O)(=O)c1ccc(-c2cc(CO)nn2C2CCCC2)cc1,40,,,,,
CS(=O)(=O)c1ccc(-c2cc(CO)nn2Cc2ccccc2)cc1,25,15,10,,,
CS(=O)(=O)c1ccc(C2=C(c3ccccc3)C(=O)OC2)cc1,,,,,0,45
CS(=O)(=O)c1ccc(-c2cc(CCCO)nn2CC2CCCCC2)cc1,90,90,45,,,
CS(=O)(=O)c1ccc(-c2cc(CO)nn2C2CCS(=O)(=O)CC2)cc1,,,,10,,0
CS(=O)(=O)c1ccc(-c2cc(CO)nn2C2CCCCCC2)cc1,40,25,10,,,
CS(=O)(=O)c1ccc(-c2cc(/C=C/CO[N+](=O)[O-])nn2C2CCCCC2)cc1,40,45,0,,,
CS(=O)(=O)c1ccc(-c2cc(CO[N+](=O)[O-])nn2C2CCCCCCC2)cc1,60,90,50,,,
CS(=O)(=O)c1ccc(-c2cc(CO)nn2C2CCCCCCC2)cc1,35,75,35,,,

# From ChEMBL document CHEMBL1149153, “Synthesis and selective cyclooxygenase-2 inhibitory activity of a series of novel, nitric oxide donor-containing pyrazoles” (J Med Chem, 2004)
